From ChEMBL document CHEMBL1122648 (J Med Chem, 1984)

Tests used:
CCRF-CEM = assay: In vitro cytotoxicity by its growth inhibitory activity against human leukemic lymphoblasts (CEM cells).; format: functional, cell-based
Procedure, shortened: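 Human leukemic lymphoblasts (CEM) counted after 48 h of drug exposure. Compounds dissolved in Me2SO (1 mg/mL), diluted 10-fold in Me2SO, then added to growth medium (final Me2SO 0.1%). Triplicate tubes per dose, averaged; IC50 reported.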

Dihydrofolate reductase = biological target: T1, Dihydrofolate reductase (Bos taurus, UniProt P00376); assay: In vitro ability to inhibit the Dihydrofolate reductase extracted from beef liver.
T1 sequence (P00376 whole entry): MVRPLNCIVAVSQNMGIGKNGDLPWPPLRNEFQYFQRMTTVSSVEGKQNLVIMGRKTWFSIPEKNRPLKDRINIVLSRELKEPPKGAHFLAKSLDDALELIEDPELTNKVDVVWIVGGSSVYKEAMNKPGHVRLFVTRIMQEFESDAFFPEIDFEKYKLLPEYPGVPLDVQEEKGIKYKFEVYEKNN

[1] = Compound was evaluated for its inhibitory effect on deoxyuridine ([3H]dUrd ) incorporation into DNA of CEM/MTX cells in culture at conc. 10e-7; format: functional, Homo sapiens; parameters: scale not given: the % may be the effect or the level left
Procedure, shortened: (§1)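 Log-phase CEM or CEM/MTX (transport-defective) cells, 2×10^5 per tube in serum-free EBSS, exposed to 10^-7–10^-4 M compound for 1 h at 37 °C under 5% CO2. Then pulsed 0.5 h with [3H]dThd or [3H]dUrd, washed in cold EBSS and lysed in SDS with tRNA carrier. DNA precipitated with cold 0.5 N HClO4; acid-insoluble counts given as % of untreated controls.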

[2] = Compound was evaluated for its inhibitory effect on deoxyuridine ([3H]dUrd) incorporation into DNA of CEM/MTX cells in culture at conc. 10e-5; format: functional, Homo sapiens; parameters: scale not given: the % may be the effect or the level left; procedure, shortened: as §1
[3] = Compound was evaluated for its inhibitory effect on deoxyuridine ([3H]dUrd) incorporation into DNA of CEM cells in culture at conc. 10e-4; format: functional, Homo sapiens, CCRF-CEM; parameters: scale not given: the % may be the effect or the level left; procedure, shortened: as §1
[4] = Compound was evaluated for its inhibitory effect on thymidine ([3H]dThd) incorporation into DNA of CEM cells in at conc. 10e-7; format: functional, Homo sapiens, CCRF-CEM; parameters: scale not given: the % may be the effect or the level left; procedure, shortened: as §1
[5] = Compound was evaluated for its inhibitory effect on thymidine ([3H]dThd) incorporation into DNA of CEM cells in culture at conc. 10e-5; format: functional, Homo sapiens, CCRF-CEM; parameters: scale not given: the % may be the effect or the level left; procedure, shortened: as §1
[6] = Compound was evaluated for its inhibitory effect on thymidine [3H]dThd) incorporation into DNA of CEM/MTX cells in culture at conc. 10e-5; format: functional, Homo sapiens; parameters: scale not given: the % may be the effect or the level left; procedure, shortened: as §1
[7] = Compound was evaluated for its inhibitory effect on deoxyuridine ([3H]dUrd) incorporation into DNA of CEM cells in culture at conc. 10e-5; format: functional, Homo sapiens, CCRF-CEM; parameters: scale not given: the % may be the effect or the level left; procedure, shortened: as §1
[8] = Compound was evaluated for its inhibitory effect on thymidine ([3H]-dThd) incorporation into DNA of CEM/MTX cells in at conc. 10e-7.; format: functional, Homo sapiens; parameters: scale not given: the % may be the effect or the level left; procedure, shortened: as §1
[9] = Compound was evaluated for its inhibitory effect on deoxyuridine ([3H]-dUrd) incorporation into DNA of CEM cells in at conc. 10e-6; format: functional, Homo sapiens, CCRF-CEM; parameters: scale not given: the % may be the effect or the level left; procedure, shortened: as §1
[10] = Compound was evaluated for its inhibitory effect on thymidine ([3H]-dThd) incorporation into DNA of CEM cells in culture at conc. 10e-4; format: functional, Homo sapiens, CCRF-CEM; parameters: scale not given: the % may be the effect or the level left; procedure, shortened: as §1
[11] = Compound was evaluated for its inhibitory effect on thymidine [3H]-dThd) incorporation into DNA of CEM/MTX cells in culture at conc. 10e-6; format: functional, Homo sapiens; parameters: scale not given: the % may be the effect or the level left; procedure, shortened: as §1
[12] = Compound was evaluated for its inhibitory effect on thymidine ([3H]dThd) incorporation into DNA of CEM/MTX cells in culture at conc. 10e-4; format: functional, Homo sapiens; parameters: scale not given: the % may be the effect or the level left; procedure, shortened: as §1
[13] = Compound was evaluated for its inhibitory effect on deoxyuridine ([3H]dUrd ) incorporation into DNA of CEM cells in culture at conc. 10e-7; format: functional, Homo sapiens, CCRF-CEM; parameters: scale not given: the % may be the effect or the level left; procedure, shortened: as §1
[14] = Compound was evaluated for its inhibitory effect on thymidine ([3H]dThd) incorporation into DNA of CEM cells in culture at conc. 10e-6; format: functional, Homo sapiens, CCRF-CEM; parameters: scale not given: the % may be the effect or the level left; procedure, shortened: as §1
[15] = Compound was evaluated for its inhibitory effect on deoxyuridine ([3H]dUrd) incorporation into DNA of CEM/MTX cells in culture at conc. 10e-6; format: functional, Homo sapiens; parameters: scale not given: the % may be the effect or the level left; procedure, shortened: as §1
[16] = Compound was evaluated for its inhibitory effect on deoxyuridine ([3H]dUrd) incorporation into DNA of CEM/MTX cells in culture at conc. 10e-4; format: functional, Homo sapiens; parameters: scale not given: the % may be the effect or the level left; procedure, shortened: as §1

SMILES	IC50 (CCRF-CEM) [nM]	IC50 (Dihydrofolate reductase) [nM]	also measured
CCCCCCCCCCCCCCCCOC(=O)C(CCC(=O)O)NC(=O)c1ccc(N(C)Cc2cnc3nc(N)nc(N)c3n2)cc1 (stereo not drawn)	250	1200	
CCCCCCCCCCCCOC(=O)CCC(NC(=O)c1ccc(N(C)Cc2cnc3nc(N)nc(N)c3n2)cc1)C(=O)O (stereo not drawn)	370	34	
CN(Cc1cnc2nc(N)nc(N)c2n1)c1ccc(C(=O)N[C@@H](CCC(=O)O)C(=O)O)cc1 [METHOTREXATE]	25		
CCCCCCCCOC(=O)C(CCC(=O)O)NC(=O)c1ccc(N(C)Cc2cnc3nc(N)nc(N)c3n2)cc1 (stereo not drawn)	3000	360	
CCCCOC(=O)CCC(NC(=O)c1ccc(N(C)Cc2cnc3nc(N)nc(N)c3n2)cc1)C(=O)O (stereo not drawn)	780	5.4	
CCCCCCCCOC(=O)CCC(NC(=O)c1ccc(N(C)Cc2cnc3nc(N)nc(N)c3n2)cc1)C(=O)O (stereo not drawn)	920	5.4	
CCCCCCCCCCCCOC(=O)C(CCC(=O)O)NC(=O)c1ccc(N(C)Cc2cnc3nc(N)nc(N)c3n2)cc1 (stereo not drawn)	2100	440	
CCCCOC(=O)C(CCC(=O)O)NC(=O)c1ccc(N(C)Cc2cnc3nc(N)nc(N)c3n2)cc1 (stereo not drawn)	2000	56	
CCCCCCCCCCCCCCCCOC(=O)CCC(NC(=O)c1ccc(N(C)Cc2cnc3nc(N)nc(N)c3n2)cc1)C(=O)O (stereo not drawn)	110	37	Control [1]: 95%; Control [2]: 55%; Control [3]: 7%; Control [4]: 92%; Control [5]: 25%; Control [6]: 15%; Control [7]: 14%; Control [8]: 81%; Control [9]: 64%; Control [10]: 17%; Control [11]: 108%; Control [12]: 8%; Control [13]: 117%; Control [14]: 67%; Control [15]: 103%; Control [16]: 2%
